In ChEMBL document CHEMBL4028902, “Azetidine and Piperidine Carbamates as Efficient, Covalent Inhibitors of Monoacylglycerol Lipase” (J Med Chem, 2017):
Calls of active or inactive are those of the source. The calls are words filed in the database; no cut-off is given here.

What was measured:
[1] = target: T1, Cocaine esterase (Homo sapiens, UniProt O00748); assay: Inhibition of human CES2 at 1 to 10 uM relative to control
T1 sequence (O00748 whole entry): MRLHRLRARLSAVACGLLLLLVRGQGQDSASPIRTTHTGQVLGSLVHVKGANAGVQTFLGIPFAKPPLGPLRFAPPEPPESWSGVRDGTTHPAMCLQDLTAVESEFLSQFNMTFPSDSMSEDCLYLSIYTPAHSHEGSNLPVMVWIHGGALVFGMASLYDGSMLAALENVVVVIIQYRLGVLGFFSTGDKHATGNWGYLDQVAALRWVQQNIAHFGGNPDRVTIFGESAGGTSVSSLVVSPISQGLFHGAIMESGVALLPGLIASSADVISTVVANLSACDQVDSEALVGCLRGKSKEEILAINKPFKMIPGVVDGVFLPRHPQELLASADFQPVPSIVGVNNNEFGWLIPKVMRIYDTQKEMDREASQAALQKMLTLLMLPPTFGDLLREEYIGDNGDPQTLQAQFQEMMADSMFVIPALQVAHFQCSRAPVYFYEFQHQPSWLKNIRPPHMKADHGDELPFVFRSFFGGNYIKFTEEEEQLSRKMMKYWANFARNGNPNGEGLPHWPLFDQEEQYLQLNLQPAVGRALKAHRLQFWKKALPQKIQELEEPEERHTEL

[2] = target: T2, Fatty-acid amide hydrolase 1 (Homo sapiens) (UniProt O00519); assay: Inhibition of human recombinant FAAH at 10 uM using arachidonoyl-AMC as substrate preincubated for 30 mins followed by substrate addition measured after 60 mins by fluorescence assay relative to control
T2 sequence (whole entry): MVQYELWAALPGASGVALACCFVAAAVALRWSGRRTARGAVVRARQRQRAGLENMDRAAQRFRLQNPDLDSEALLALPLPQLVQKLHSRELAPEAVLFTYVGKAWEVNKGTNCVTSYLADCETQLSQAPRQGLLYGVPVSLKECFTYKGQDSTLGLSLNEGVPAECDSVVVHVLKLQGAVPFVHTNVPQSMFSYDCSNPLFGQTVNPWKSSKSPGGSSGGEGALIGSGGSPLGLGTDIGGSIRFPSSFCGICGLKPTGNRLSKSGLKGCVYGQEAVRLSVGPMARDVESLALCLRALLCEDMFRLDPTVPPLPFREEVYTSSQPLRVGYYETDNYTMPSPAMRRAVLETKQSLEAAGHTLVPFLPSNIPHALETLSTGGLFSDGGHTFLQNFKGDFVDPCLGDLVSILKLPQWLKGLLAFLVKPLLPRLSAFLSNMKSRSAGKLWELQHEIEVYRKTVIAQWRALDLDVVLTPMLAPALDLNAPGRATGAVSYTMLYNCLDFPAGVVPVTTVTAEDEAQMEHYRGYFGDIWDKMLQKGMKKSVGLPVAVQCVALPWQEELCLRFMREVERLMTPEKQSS

[3] = target: T3, Platelet-activating factor acetylhydrolase (Homo sapiens) (UniProt Q13093); assay: Inhibition of human PLA2G7 at 1 to 10 uM relative to control
T3 sequence (whole entry): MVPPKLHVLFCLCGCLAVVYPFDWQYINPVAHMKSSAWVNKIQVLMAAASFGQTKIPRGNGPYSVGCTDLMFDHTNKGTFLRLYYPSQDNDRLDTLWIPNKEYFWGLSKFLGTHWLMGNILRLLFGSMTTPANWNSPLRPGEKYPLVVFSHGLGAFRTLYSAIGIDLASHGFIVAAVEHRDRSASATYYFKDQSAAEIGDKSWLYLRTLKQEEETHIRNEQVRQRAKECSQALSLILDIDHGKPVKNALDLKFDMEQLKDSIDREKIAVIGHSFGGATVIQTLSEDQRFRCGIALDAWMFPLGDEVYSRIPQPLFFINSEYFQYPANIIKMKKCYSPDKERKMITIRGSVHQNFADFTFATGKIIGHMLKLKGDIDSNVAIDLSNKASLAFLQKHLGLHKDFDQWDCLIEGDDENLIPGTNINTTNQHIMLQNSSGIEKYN

[4] = target: T4, Monoglyceride lipase (Homo sapiens, UniProt Q99685); assay: Inhibition of human recombinant MAGL using 7-HCA as substrate preincubated for 30 mins followed by substrate addition measured after 60 mins by fluorescence assay
T4 sequence (Q99685 whole entry): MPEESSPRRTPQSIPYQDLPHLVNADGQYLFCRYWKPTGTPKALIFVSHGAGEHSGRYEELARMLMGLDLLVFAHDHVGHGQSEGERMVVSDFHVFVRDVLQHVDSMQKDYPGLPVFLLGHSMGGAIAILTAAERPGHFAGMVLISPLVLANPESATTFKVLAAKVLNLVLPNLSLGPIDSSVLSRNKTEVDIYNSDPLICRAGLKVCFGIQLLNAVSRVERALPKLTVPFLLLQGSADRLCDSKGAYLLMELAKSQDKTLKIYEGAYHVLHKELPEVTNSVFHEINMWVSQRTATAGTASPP
In short: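 Reaction started with 7-HCA (5 μM final), run 60 min, fluorescence Ex/Em 340/465. Percent inhibition versus no-compound and full-inhibition controls; IC50 from four-parameter fit.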

[5] = target: T5, Monoacylglycerol lipase ABHD6 (Homo sapiens) (UniProt Q9BV23); assay: Inhibition of human ABHD6 at 1 to 10 uM relative to control
T5 sequence (whole entry): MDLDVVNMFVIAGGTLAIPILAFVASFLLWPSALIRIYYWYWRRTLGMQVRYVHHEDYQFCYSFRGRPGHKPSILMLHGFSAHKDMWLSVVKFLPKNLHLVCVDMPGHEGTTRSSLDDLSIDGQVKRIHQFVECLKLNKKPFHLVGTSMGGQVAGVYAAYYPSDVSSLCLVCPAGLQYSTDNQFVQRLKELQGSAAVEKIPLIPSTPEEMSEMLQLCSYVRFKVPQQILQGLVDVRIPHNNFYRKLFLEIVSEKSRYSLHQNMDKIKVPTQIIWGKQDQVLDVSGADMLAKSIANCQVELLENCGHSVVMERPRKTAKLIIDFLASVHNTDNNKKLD

[6] = target: T6, Monoglyceride lipase (Homo sapiens) (UniProt Q99685); assay: Inhibition of human recombinant MAGL at 1 to 10 uM using 7-HCA as substrate preincubated for 30 mins followed by substrate addition measured after 60 mins by fluorescence assay relative to control
T6 sequence (whole entry): T4 sequence (Q99685 whole entry)

[7] = system: Mus musculus; assay: In vivo inhibition of MAGL in C57Bl6 mouse assessed as increase in 2-AG levels in brain at 10 mg/kg, sc measured after 24 hrs by LC-MS/MS method; assay type: functional, organism-based
In short: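 C57Bl6 mice, 7 weeks old, 4 per cage, food and water ad libitum, dosed subcutaneously in DMSO/Cremophor/saline (5:5:90, v/v/v). Brains taken after isoflurane, cardiac puncture and cervical dislocation at 0.5, 1, 2, 4, 8, 12 and 24 h (3 mice per time point); vehicle group at 1 h. Frozen in liquid nitrogen, homogenized in 3 volumes PMSF/NH4OAc buffer pH 2.0, d5-2-AG internal standard, ACN extraction, LC-MS/MS (positive ESI, SRM).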

Row | SMILES | inhibition (INH) [1] | inhibition [2] | inhibition [3] | IC50 [4] | inhibition [5] | inhibition [6] | inhibition [7]
1 | O=C(OC(C(F)(F)F)C(F)(F)F)N1CC(c2ccn(-c3ccccc3)n2)C1 | > 70% | > 70% | > 70% | 0.18 nM | > 70% | > 70% | 
2 | O=C(OC(C(F)(F)F)C(F)(F)F)N1CCC(c2ccn(-c3ccccc3)n2)CC1 | > 70% | > 70% |  | 2 nM | > 70% | > 70% | Active
